From ChEMBL document CHEMBL1125611, “Synthesis and biological evaluation of a series of 1,1-dichloro-2,2,3-triarylcyclopropanes as pure antiestrogens” (1991) come the findings set out here.

The species named for experiment [1] is Mus musculus. Kind of experiment: Ability to antagonize uterine weight gain in immature mice, at a dose of 150 ug; Activity is expressed as anti-uterotrophic % reduction. The class given is functional. Set-up: scale not given: the % may be the effect or the level left. The method, boiled down:
(§1)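 Immature (17-19 days, 8-10 g) female Swiss-Webster mice, groups of six. Daily sc injections in the nape for 3 consecutive days. Estradiol in sesame oil (0.1 µg/mL, 0.1 mL; total 0.03 µg) plus 0.05 mL test compound in isopropyl myristate, given at separate sites. Vehicle and estradiol-only controls. Uteri cleaned, blotted and weighed 24 h after the last dose. % reduction of the estradiol-induced weight gain.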

The species entered for experiment [2] is Mus musculus. Kind of experiment: Ability to antagonize uterine weight gain in immature mice, at a dose of 30 ug; Activity is expressed as anti-uterotrophic % reduction. The class given is functional. Set-up: scale not given: the % may be the effect or the level left. The method, boiled down:
as §1

For experiment [3], the species on record is Mus musculus. Kind of experiment: Ability to antagonize uterine weight gain in immature mice, at a dose of 750 ug; Activity is expressed as anti-uterotrophic % reduction. Type of experiment: functional. Set-up: scale not given: the % may be the effect or the level left. The method, boiled down:
as §1

Experiment [4] deals with T1, Estrogen receptor (Mus musculus) (UniProt O08537+P19785). Kind of experiment: Antagonism of estradiol induced uterine weight gain in immature mice at 10 ug; Activity is expressed as anti-uterotrophic % reduction. The class given is functional. Set-up: scale not given: the % may be the effect or the level left. The procedure, abridged: as §1
Experiment [5] concerns the target T1, Estrogen receptor (Mus musculus). Kind of experiment: Antagonism of estradiol induced uterine weight gain in immature mice at 30 ug. Type of experiment: functional. Set-up: scale not given: the % may be the effect or the level left. The procedure, abridged:
as §1

For experiment [6] the target is unchanged. Kind of experiment: Antagonism of estradiol induced uterine weight gain in immature mice at 200 ug; Activity is expressed as anti-uterotrophic % reduction. The class given is functional. Set-up: scale not given: the % may be the effect or the level left. The method, boiled down:
as §1

Experiment [7] shares this target. Kind of experiment: Antagonism of estradiol induced uterine weight gain in immature mice at 400 ug; Activity is expressed as anti-uterotrophic % reduction. Set-up: scale not given: the % may be the effect or the level left. The class given is functional. The method, boiled down: as §1
Experiment [8] has the same target. Kind of experiment: Antagonism of estradiol induced uterine weight gain in immature mice at 800 ug; Activity is expressed as anti-uterotrophic % reduction. Type of experiment: functional. Set-up: scale not given: the % may be the effect or the level left. The method, boiled down: as §1
Experiment [9] addresses Estrogen receptor (Homo sapiens) (UniProt Q92731+P03372). Kind of experiment: Antiproliferative activity against estrogen receptor positive MCF-7 human breast cancer cell line at 10e-9 M. The class given is functional, cell-based. The settings on record: MCF7. The method, boiled down: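 MCF-7 cells in phenol-red-free RPMI 1640 with 5% calf serum, 2 mM L-glutamine and antibiotics, 37 °C, 5% CO2. Plated at 7.5 × 10⁴ cells/well, then allowed to attach for 2 days. Compound in 11:9 PEG 400–EtOH (final vehicle 0.1%) added on alternate days. Viable cells counted on day 4 by trypan blue exclusion, triplicate. % inhibition versus vehicle control.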

Experiment [10] addresses T1, Estrogen receptor (Mus musculus). Kind of experiment: Antagonism of estradiol induced uterine weight gain in immature mice at 150 ug.(p<0.01). Set-up: scale not given: the % may be the effect or the level left. Type of experiment: functional. The method, boiled down: as §1
Experiment [11] shares this target. Kind of experiment: Antagonism of estradiol induced uterine weight gain in immature mice at 4 ug; Activity is expressed as anti-uterotrophic % reduction. The class given is functional. Set-up: scale not given: the % may be the effect or the level left. The procedure, abridged:
as §1

For experiment [12] the target is unchanged. Description: Antagonism of estradiol induced uterine weight gain in immature mice at 750 ug; Activity is expressed as anti-uterotrophic % reduction. The class given is functional. Set-up: scale not given: the % may be the effect or the level left. The procedure, abridged: as §1
Experiment [13] concerns the target Estrogen receptor (Rattus norvegicus) (UniProt P06211+Q62986). Description: Relative binding affinity for estrogen receptor in rat uterine cytosol by displacement of [3H]-estradiol. The settings on record: Uterus. The procedure, abridged: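 Uterine cytosol from immature Sprague-Dawley rats (17-19 days) primed with estradiol (0.53 µg sc daily ×3). Competitive displacement of [3H]estradiol, with free ligand removed by dextran-coated charcoal. Parallel incubations with 4 × 10⁻⁶ diethylstilbestrol define nonspecific binding, which is subtracted. RBA relative to estradiol = 100%, by Bliss method, duplicates.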

T1 sequence (O08537 whole entry, looked up): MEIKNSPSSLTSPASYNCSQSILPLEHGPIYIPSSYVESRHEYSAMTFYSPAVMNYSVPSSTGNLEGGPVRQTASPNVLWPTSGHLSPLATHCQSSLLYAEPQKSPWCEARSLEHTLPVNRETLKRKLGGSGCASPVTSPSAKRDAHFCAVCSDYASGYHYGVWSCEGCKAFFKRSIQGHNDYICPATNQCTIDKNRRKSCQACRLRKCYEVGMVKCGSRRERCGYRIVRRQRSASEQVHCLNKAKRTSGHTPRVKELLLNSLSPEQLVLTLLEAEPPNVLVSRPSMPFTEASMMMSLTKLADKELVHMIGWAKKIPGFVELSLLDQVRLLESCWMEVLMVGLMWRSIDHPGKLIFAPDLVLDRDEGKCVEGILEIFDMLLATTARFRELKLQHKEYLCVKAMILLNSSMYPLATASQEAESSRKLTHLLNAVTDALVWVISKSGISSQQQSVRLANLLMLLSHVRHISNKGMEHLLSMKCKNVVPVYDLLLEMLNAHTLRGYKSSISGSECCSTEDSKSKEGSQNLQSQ
T1 sequence (P19785 whole entry, looked up): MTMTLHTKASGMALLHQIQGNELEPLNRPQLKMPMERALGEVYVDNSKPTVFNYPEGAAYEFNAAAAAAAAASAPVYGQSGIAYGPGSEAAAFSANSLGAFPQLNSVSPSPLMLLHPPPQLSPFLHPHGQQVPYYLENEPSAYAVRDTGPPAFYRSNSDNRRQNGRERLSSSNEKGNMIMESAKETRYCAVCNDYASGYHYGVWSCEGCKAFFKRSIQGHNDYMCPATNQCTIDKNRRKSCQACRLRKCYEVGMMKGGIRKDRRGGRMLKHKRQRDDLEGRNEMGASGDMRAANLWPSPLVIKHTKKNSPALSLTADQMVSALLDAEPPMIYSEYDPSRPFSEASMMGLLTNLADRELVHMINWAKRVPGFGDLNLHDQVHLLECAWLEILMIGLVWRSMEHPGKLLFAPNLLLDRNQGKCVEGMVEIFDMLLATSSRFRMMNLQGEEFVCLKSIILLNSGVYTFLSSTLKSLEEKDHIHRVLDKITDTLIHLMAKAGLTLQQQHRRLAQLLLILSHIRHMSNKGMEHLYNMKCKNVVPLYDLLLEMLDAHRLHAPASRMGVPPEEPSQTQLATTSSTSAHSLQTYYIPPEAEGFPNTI

In the case of `COc1ccc(C2=C(Cl)C(c3ccc(OC)cc3)c3cc(OC)ccc32)cc1` (configuration not stated), the values for the Activity in experiment [1], in experiment [2] and in experiment [3] were -6%, 27% and 28%, respectively.
On to `COc1ccc(C2C(Cl)(Cl)C2(c2ccc(OC)cc2)c2ccc(OCc3ccccc3)cc2)cc1` (configuration not stated), for which the Activity in [4] was 2%; in [1], 49%; in experiment [5] it was 15%; in [3], 2%.
With `COc1ccc(C2C(Cl)=C(c3ccc(OCc4ccccc4)cc3)c3ccc(OC)cc32)cc1` (configuration not stated), the figures for the Activity in experiment [1], in experiment [2] and in experiment [3] were 4%, 14% and 0%, respectively.
For `ClC1(Cl)C(c2ccccc2)C1c1ccccc1` (configuration not stated), the Activity in experiment [6] came out at 28%; in experiment [7] it was 42%; in experiment [8], 58%.
`COc1ccc(C2(c3ccc(OCc4ccccc4)cc3)C(c3ccccc3)C2(Cl)Cl)cc1` (configuration not stated) gave an inhibition in [9] of 31.3%. Also, the Activity amounted to 47% in experiment [10], 37% in [2] and 22% in experiment [3].
Consider `COc1ccc(C2C(Cl)(Cl)C2(c2ccc(O)cc2)c2ccc(OC)cc2)cc1` (configuration not stated), for which the Activity in experiment [1] was 10%; in experiment [2], 19%; in experiment [3], 26%.
In the same order, the values of `COc1ccc(C2C(Cl)=C(c3ccc(O)cc3)c3ccc(OC)cc32)cc1` (configuration not stated) are 14%, 3% and 12%.
In experiment [9], `CN(C)CCOc1ccc(C2(c3ccccc3)C(c3ccccc3)C2(Cl)Cl)cc1` (configuration not stated) returned an inhibition of 12.4%. For the same compound, the Activity is 10% in experiment [4]; 30% in [1]; 37% in experiment [2]; -6% in experiment [11]; 18% in experiment [3].
On to `Oc1ccc(C2(c3ccccc3)C(c3ccccc3)C2(Cl)Cl)cc1` (configuration not stated), for which the Activity in experiment [1] amounted to 12%; in experiment [2], 23%; in experiment [3], 25%.
In the same order, the values of `COc1ccc(C2(c3ccc(O)cc3)C(c3ccccc3)C2(Cl)Cl)cc1` (stereo in doubt; 6b) are -7%, 15% and 41%.
In the same order, the values of `CC/C(=C(\c1ccccc1)c1ccc(OCCN(C)C)cc1)c1ccccc1` [TAMOXIFEN] are 0%, 4% and -12%.
In the case of `CCN(CC)CCOc1ccc(C(O)(Cc2ccc(OC)cc2)c2ccccc2)cc1` (configuration not stated), the values for the Activity in [1], in experiment [2] and in experiment [12] were 30%, 1% and 82%, respectively.
`COc1ccc(C2(c3ccc(O)cc3)C(c3ccccc3)C2(Cl)Cl)cc1` (stereo in doubt; 6c): the Activity in [1] was 18%; in experiment [2] it was 28%; in experiment [3], 22%.
`COc1ccc(C2(c3ccccc3)C(c3ccccc3)C2(Cl)Cl)cc1` (configuration not stated) returned an inhibition in experiment [9] of 6.1%. Besides, the Activity is 49% in [1], 22% in experiment [2] and 33% in experiment [3].
In the case of `ClC1(Cl)C(c2ccccc2)C1(c1ccccc1)c1ccccc1` (configuration not stated), the RBA in [13] was 0.1%. Further, the Activity in experiment [1] amounted to 3%; in experiment [2], 11%; in [3], 13%.
`COc1ccc(C2(c3ccc(OCCN(C)C)cc3)C(c3ccccc3)C2(Cl)Cl)cc1` (configuration not stated): the Activity was 6% in experiment [4]; 42% in experiment [1]; 33% in [2]; -10% in experiment [11]; 53% in experiment [3].
